From ChEMBL document CHEMBL1144911, “Synthesis and biological evaluation of 5-substituted derivatives of the potent antiherpes agent (north)-methanocarbathymine” (J Med Chem, 2003)

Tests used:
HFF [1] = experiment: Cytotoxic concentration for 50% inhibition of cell growth of HSV-1 infected HFF cells determined by CPE assay; type: functional; conditions: Homo sapiens
HFF [2] = experiment: Cytotoxic concentration for 50% inhibition of cell growth of HSV-1 infected HFF cells determined by VPR assay; type: functional; conditions: Homo sapiens
HFF [3] = experiment: Cytotoxic concentration for 50% inhibition of cell growth of HSV-2 infected HFF cells determined by CPE assay; type: functional; conditions: Homo sapiens
HFF [4] = experiment: Cytotoxic concentration for 50% inhibition of cell growth of HSV-2 infected HFF cells determined by VPR assay; type: functional; conditions: Homo sapiens
In short: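 Run in virus-infected HFF cells within the plaque reduction assay set-up. […] The value was converted from μg/mL to μM.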

HFF [5] = experiment: Inhibitory concentration for HSV-1 plaque reduction (VPR) by 50% in HFF cells; type: functional, cell-based; conditions: Homo sapiens
HFF [6] = experiment: Inhibitory concentration for HSV-2 plaque reduction (VPR) by 50% in HFF cells; type: functional, cell-based; conditions: Homo sapiens
Human alphaherpesvirus 1 = experiment: Inhibitory concentration required to reduce HSV-1 induced cytopathogenic effect (CPE) by 50 % in HFF cells; type: functional, organism-based, herpes simplex virus; conditions: Human alphaherpesvirus 1, HFF
Human alphaherpesvirus 2 = experiment: Inhibitory concentration required to reduce HSV-2 induced cytopathogenic effect (CPE) by 50 % in HFF cells; type: functional, organism-based; conditions: Human alphaherpesvirus 2, HFF
[7] = (§1) Inhibition constant against HSV-1 TK; type: functional, herpes simplex virus
Homo sapiens [8] = species: Homo sapiens; experiment: Cytotoxic concentration that produces 50% growth inhibition of human skin fibroblast infected with HSV-1; type: functional
Homo sapiens [9] = species: Homo sapiens; experiment: Inhibitory concentration required to reduce HSV-1 induced cytopathogenic effect (CPE) in human skin fibroblast; type: functional, organism-based
Homo sapiens [10] = species: Homo sapiens; experiment: Inhibitory concentration required to reduce HSV-1 induced virus plaque reduction (VPR) in human skin fibroblast; type: functional, organism-based
Homo sapiens [11] = species: Homo sapiens; experiment: Inhibitory concentration required to reduce HSV-2 induced cytopathogenic effect in human skin fibroblast; type: functional, organism-based
Homo sapiens [12] = species: Homo sapiens; experiment: Inhibitory concentration required to reduce HSV-2 induced virus plaque reduction (VPR) in human skin fibroblast; type: functional, organism-based
Homo sapiens [13] = species: Homo sapiens; experiment: Cytotoxic concentration that produces 50% growth inhibition of human skin fibroblast in VPR assay; type: functional
Human alphaherpesvirus 3 [14] = experiment: Effective concentration of compound against Varicella-Zoster Virus (VZV); Range is 0.06-0.12 uM; type: functional, organism-based
Human alphaherpesvirus 3 [15] = experiment: Antiviral activity against 07/1 strain of thymidine kinase negative (TK-) Varicella-Zoster Virus (VZV); type: functional, organism-based
[16] = Catalytic rate constant was determined; type: ADME
[17] = as §1; type: functional, herpes simplex virus; remark: listed apart in the source
In short: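 Purified HSV-1 TK converts [methyl-³H]thymidine to its monophosphate in 50 mM Tris pH 7.5, 5 mM MgCl₂, 5 mM ATP, 2.5 mg/mL BSA under initial-velocity conditions. Three inhibitor concentrations are used, and apparent Ki is taken from Lineweaver–Burk double-reciprocal plots. Six independent assays.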

Human alphaherpesvirus 3 [18] = experiment: Antiviral activity against OKA strain of thymidine kinase positive(TK+) Varicella-Zoster Virus (VZV); type: functional, organism-based
Human alphaherpesvirus 3 [19] = experiment: Minimum cytotoxic concentration that causes alterations of VZV infected Osteosarcoma cell morphology; type: functional
Human alphaherpesvirus 3 [20] = experiment: Effective concentration against TK+ Varicella-Zoster Virus (VZV) OKA strain; type: functional, organism-based
Human alphaherpesvirus 3 [21] = experiment: Effective concentration against TK+ Varicella-Zoster Virus (VZV)YS strain; type: functional, organism-based
Human alphaherpesvirus 3 [22] = experiment: Effective concentration against TK- Varicella-Zoster Virus (VZV) 07/1 strain; type: functional, organism-based
Human alphaherpesvirus 3 [23] = experiment: Effective concentration against TK- Varicella-Zoster Virus (VZV) YS/R strain; type: functional, organism-based
Human alphaherpesvirus 3 [24] = experiment: Antiviral activity against YS strain of thymidine kinase positive(TK+) Varicella-Zoster Virus (VZV); type: functional, organism-based
Human alphaherpesvirus 3 [25] = experiment: Antiviral activity against YS/R strain of thymidine kinase negative(TK-) Varicella-Zoster Virus (VZV); type: functional, organism-based
[26] = Cytotoxic concentration that produces 50% inhibition of cell growth.; type: functional
[27] = Minimum cytotoxic concentration that causes microscopically detectable alterations of cell morphology; type: functional
Homo sapiens [28] = species: Homo sapiens; experiment: Cytotoxic concentration that produces 50% growth inhibition of human skin fibroblast in CPE assay; type: functional
Human alphaherpesvirus 3 [29] = experiment: Cytotoxic concentration that causes growth inhibition of VZV infected Osteosarcoma cells; type: functional
[30] = tested on: Thymidine kinase (Herpes simplex virus type 1); experiment: Catalytic turnover constant against HSV-1 thymidine kinase
[31] = Cytotoxic concentration against HSV-1 TK- transfected osteosarcoma cells; type: functional; conditions: Human alphaherpesvirus 1
In short: (§2)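 Osteosarcoma lines (143B-TK⁻ with 0.1 mg/mL 5-BrdU selection; MG-63-hTK1; 143B-TK⁺-HSV1-WT with HAT) grown in MEM/10% FCS. Seeded at 2 × 10³ (143B lines) or 1.5 × 10³ (MG-63) cells/well, exposed to five concentrations over 0.5–500 μM for 4.5 days at 37 °C/5% CO₂. XTT added for 9 h, A450 (ref 750 nm) read against untreated wells. Three independent series in triplicate.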

[32] = Cytotoxic concentration against HSV-1 TK-transfected osteosarcoma cells; type: functional; conditions: Human alphaherpesvirus 1; in short: as §2
[33] = Cytotoxic concentration against non transfected osteosarcoma cells non transfected (MG-63-hTK1); type: functional; in short: as §2
[34] = Inhibitory activity against HSV-1-TK transfected osteosarcoma cells; type: functional; in short: as §2
[35] = target: T1, Thymidine kinase, cytosolic (Homo sapiens) (UniProt P04183); conditions: herpes simplex virus
T1 sequence (whole entry): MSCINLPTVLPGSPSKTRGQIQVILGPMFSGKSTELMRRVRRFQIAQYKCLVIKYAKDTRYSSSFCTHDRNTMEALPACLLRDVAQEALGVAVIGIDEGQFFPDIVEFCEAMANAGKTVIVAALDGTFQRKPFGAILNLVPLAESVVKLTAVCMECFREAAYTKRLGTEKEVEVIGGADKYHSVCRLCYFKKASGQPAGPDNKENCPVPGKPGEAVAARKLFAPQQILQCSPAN

Cc1cn([C@H]2C[C@H](O)[C@]3(CO)C[C@H]23)c(=O)[nH]c1=O [(NORTH)-METHANOCARBATHYMIDINE]
CC50 (HFF [1]): > 396 µM | CC50 (HFF [2]): > 79 µM | CC50 (HFF [3]): > 396 µM | CC50 (HFF [4]): > 79 µM | EC50 (HFF [5]): 0.04 µM | EC50 (HFF [6]): 0.47 µM | EC50 (Human alphaherpesvirus 1): 0.12 µM | EC50 (Human alphaherpesvirus 2): 0.35 µM | Ki [7]: 16.1 µM | CC50 (Homo sapiens [8]): > 396 µM | EC50 (Homo sapiens [9]): 0.12 µM | EC50 (Homo sapiens [10]): 0.04 µM | EC50 (Homo sapiens [11]): 0.35 µM | EC50 (Homo sapiens [12]): 0.47 µM | CC50 (Homo sapiens [13]): > 79 µM

O=c1[nH]c(=O)n([C@H]2C[C@@H](CO)[C@H](O)C2)cc1/C=C/Br
EC50 (Human alphaherpesvirus 3 [14]): 0.12 µM

O=c1[nH]c(=O)n([C@H]2C[C@H](O)[C@]3(CO)C[C@H]23)cc1/C=C/Br
EC50 (Human alphaherpesvirus 3 [15]): > 5 µM | k cat [16]: 0.07 s⁻¹ | Ki [17]: 62.9 µM | CC50 (HFF [1]): > 291 µM | CC50 (HFF [3]): > 291 µM | EC50 (Human alphaherpesvirus 1): 6.41 µM | EC50 (Human alphaherpesvirus 2): > 291 µM | EC50 (Homo sapiens [9]): 6.41 µM | EC50 (Homo sapiens [11]): > 291 µM | EC50 (Human alphaherpesvirus 3 [18]): 0.005 µM | MCC (Human alphaherpesvirus 3 [19]): > 5 µM | EC50 (Human alphaherpesvirus 3 [20]): 0.005 µM | EC50 (Human alphaherpesvirus 3 [21]): 0.007 µM | EC50 (Human alphaherpesvirus 3 [22]): > 5 µM | EC50 (Human alphaherpesvirus 3 [23]): > 5 µM | EC50 (Human alphaherpesvirus 3 [24]): 0.007 µM | EC50 (Human alphaherpesvirus 3 [25]): > 5 µM | CC50 [26]: > 200 µM | MCC [27]: > 5 µM | CC50 (Homo sapiens [28]): > 291 µM | CC50 (Human alphaherpesvirus 3 [29]): > 200 µM | k cat [30]: 0.07 s⁻¹

Nc1nc2c(ncn2COC(CO)CO)c(=O)[nH]1 [GANCICLOVIR]
CC50 [31]: 200 µM | CC50 [32]: 75 µM | CC50 [33]: 300 µM | CC50 [34]: 75 µM | k cat [35]: 0.1 s⁻¹

Cc1cn([C@H]2C[C@H](O)[C@@H](CO)O2)c(=O)[nH]c1=O [DOXRIBTIMINE]
k cat [16]: 0.35 s⁻¹ | k cat [35]: 0.35 s⁻¹
